Laboratory results from ChEMBL document CHEMBL2040734, “Benzothiazoles: search for anticancer agents” (2012).

Experiments:
Format in all cases: functional
[1] = tested on: U-251; experiment: Cytotoxicity against human U251 cells assessed as cell growth at 0.1 uM after 48 hrs by sulforhodamine B assay; settings: U-251, 48 h, read-out: Activity
[2] = tested on: CAKI-1; experiment: Cytotoxicity against human Caki1 cells assessed as cell growth at 0.1 uM after 48 hrs by sulforhodamine B assay; settings: CAKI-1, 48 h, read-out: Activity
Summary of the method: (§1)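 NCI-60 five-dose screen. Cells were grown in RPMI 1640 with 5% FBS and 2 mM L-glutamine and preincubated 24 h. Compound (DMSO stock) was tested at 0.01, 0.1, 1, 10 and 100 µM for 48 h at 37 °C. Cells were fixed in situ with cold TCA (final 10%) and stained with 0.4% SRB. A515 was read, and percent growth was calculated against time-zero and control plates.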

[3] = tested on: NCI-H460; experiment: Cytotoxicity against human NCI-H460 cells assessed as cell growth at 100 uM after 48 hrs by sulforhodamine B assay; settings: NCI-H460, 48 h, read-out: Activity
[4] = tested on: OVCAR-4; experiment: Cytotoxicity against human OVCAR4 cells assessed as cell growth at 100 uM after 48 hrs by sulforhodamine B assay; settings: OVCAR-4, 48 h, read-out: Activity
[5] = tested on: ACHN; experiment: Cytotoxicity against human ACHN cells assessed as cell growth at 100 uM after 48 hrs by sulforhodamine B assay; settings: read-out: Activity; summary of the method: as §1
[6] = tested on: DU-145; experiment: Cytotoxicity against human DU145 cells assessed as cell growth at 0.1 uM after 48 hrs by sulforhodamine B assay; settings: DU-145, 48 h, read-out: Activity; summary of the method: as §1
[7] = tested on: HCT-116; experiment: Cytotoxicity against human HCT116 cells assessed as cell growth at 1 uM after 48 hrs by sulforhodamine B assay; settings: HCT-116, 48 h, read-out: Activity
Summary of the method: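 Five-dose NCI panel run at 0.01, 0.1, 1, 10 and 100 µM. Cells were in RPMI 1640 with 5% FBS and 2 mM L-glutamine, seeded at 5000–40,000 cells/well and pre-incubated 24 h. Drug was diluted from a DMSO stock into medium with 50 µg/ml gentamicin. Exposure was 48 h at 37 °C, 5% CO2. Cells were fixed with cold TCA and stained with 0.4% SRB, read at 515 nm. Percent growth came from time-zero, control and test absorbances.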

[8] = tested on: SF-539; experiment: Cytotoxicity against human SF539 cells assessed as cell growth at 1 uM after 48 hrs by sulforhodamine B assay; settings: SF-539, 48 h, read-out: Activity
[9] = tested on: IGROV-1; experiment: Cytotoxicity against human IGROV1 cells assessed as cell growth at 1 uM after 48 hrs by sulforhodamine B assay; settings: IGROV-1, 48 h, read-out: Activity
[10] = tested on: TK-10; experiment: Cytotoxicity against human TK10 cells assessed as cell growth at 1 uM after 48 hrs by sulforhodamine B assay; settings: TK-10, 48 h, read-out: Activity
[11] = tested on: MDA-MB-231; experiment: Cytotoxicity against human MDA-MB-231 cells assessed as cell growth at 1 uM after 48 hrs by sulforhodamine B assay; settings: MDA-MB-231, 48 h, read-out: Activity
[12] = tested on: COLO 205; experiment: Cytotoxicity against human COLO205 cells assessed as cell growth at 10 uM after 48 hrs by sulforhodamine B assay; settings: COLO 205, 48 h, read-out: Activity; summary of the method: as §1
[13] = tested on: OVCAR-5; experiment: Cytotoxicity against human OVCAR5 cells assessed as cell growth at 10 uM after 48 hrs by sulforhodamine B assay; settings: OVCAR-5, 48 h, read-out: Activity
[14] = tested on: OVCAR-8; experiment: Cytotoxicity against human OVCAR8 cells assessed as cell growth at 10 uM after 48 hrs by sulforhodamine B assay; settings: OVCAR-8, 48 h, read-out: Activity
[15] = tested on: RXF 393; experiment: Cytotoxicity against human RXF393 cells assessed as cell growth at 10 uM after 48 hrs by sulforhodamine B assay; settings: RXF 393, 48 h, read-out: Activity
[16] = tested on: BT-549; experiment: Cytotoxicity against human BT549 cells assessed as cell growth at 10 uM after 48 hrs by sulforhodamine B assay; settings: BT-549, 48 h, read-out: Activity; summary of the method: as §1
[17] = tested on: RPMI-8226; experiment: Cytotoxicity against human RPMI8226 cells assessed as cell growth at 100 uM after 48 hrs by sulforhodamine B assay; settings: RPMI-8226, 48 h, read-out: Activity
[18] = tested on: NCI-H322M; experiment: Cytotoxicity against human NCI-H322M cells assessed as cell growth at 10 '-5 M after 48 hrs by sulforhodamine B assay; settings: read-out: Activity
[19] = tested on: SK-OV-3; experiment: Cytotoxicity against human SKOV3 cells assessed as cell growth at 10 '-5 M after 48 hrs by sulforhodamine B assay; settings: SK-OV-3, 48 h, read-out: Activity
[20] = tested on: DU-145; experiment: Cytotoxicity against human DU145 cells assessed as cell growth at 10 '-5 M after 48 hrs by sulforhodamine B assay; settings: DU-145, 48 h, read-out: Activity
Summary of the method: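 Primary one-dose screen across the NCI 60-line panel at 10 µM. Cells were grown in RPMI 1640 with 5% FBS and 2 mM L-glutamine and held 24 h before drug. Drug was diluted from a DMSO concentrate. Exposure was 48 h at 37 °C, 5% CO2. Cells were fixed with TCA and stained with SRB, with absorbance read at 515 nm. Percent growth was calculated against time-zero and untreated control.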

[21] = tested on: MCF7; experiment: Cytotoxicity against human MCF7 cells assessed as cell growth at 10 '-5 M after 48 hrs by sulforhodamine B assay; settings: MCF7, 48 h, read-out: Activity
[22] = tested on: T47D; experiment: Cytotoxicity against human T47D cells assessed as cell growth at 10 '-5 M after 48 hrs by sulforhodamine B assay; settings: read-out: Activity
[23] = tested on: M14; experiment: Growth inhibition of human M14 cells after 48 hrs by sulforhodamine B assay; settings: M14, 48 h
Summary of the method: (§2)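 Adherent NCI-60 lines were grown in RPMI 1640 with 5% FBS and 2 mM L-glutamine, plated at 5000–40,000 cells/well and preincubated 24 h. They were then exposed to five concentrations (0.01–100 µM, from a DMSO stock) for 48 h at 37 °C, 5% CO2. Cells were fixed with cold TCA (10% final, 60 min, 4 °C) and stained with 0.4% SRB. Dye was solubilized in 10 mM Tris base and A515 read. GI50 was derived from time-zero, control and treated absorbances.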

[24] = tested on: OVCAR-3; experiment: Growth inhibition of human OVCAR3 cells after 48 hrs by sulforhodamine B assay; settings: OVCAR-3, 48 h; for CC50: read-out: LC50 (the source's name); summary of the method: as §2
[25] = tested on: RXF 393; experiment: Growth inhibition of human RXF393 cells after 48 hrs by sulforhodamine B assay; settings: RXF 393, 48 h; summary of the method: as §2
[26] = tested on: NCI-H226; experiment: Cytotoxicity against human NCI-H226 cells assessed as cell growth at 0.1 uM after 48 hrs by sulforhodamine B assay; settings: NCI-H226, 48 h, read-out: Activity
[27] = tested on: NCI-H226; experiment: Cytotoxicity against human NCI-H226 cells assessed as cell growth at 10 uM after 48 hrs by sulforhodamine B assay; settings: NCI-H226, 48 h, read-out: Activity
[28] = tested on: HOP-92; experiment: Growth inhibition of human HOP92 cells after 48 hrs by sulforhodamine B assay; settings: HOP-92, 48 h; summary of the method: as §2
[29] = read-out: LC50 (the source's name)

Row | Structure (SMILES) | growth at 0.1 µM [1] [%] | growth at 0.1 µM [2] [%] | growth at 100 µM [3] [%] | growth at 100 µM [4] [%] | growth at 100 µM [5] [%] | growth at 0.1 µM [6] [%] | growth at 1 µM [7] [%] | growth at 1 µM [8] [%] | growth at 1 µM [9] [%] | growth at 1 µM [10] [%] | growth at 1 µM [11] [%] | growth at 10 µM [12] [%] | growth at 10 µM [13] [%] | growth at 10 µM [14] [%] | growth at 10 µM [15] [%] | growth at 10 µM [16] [%] | growth at 100 µM [17] [%] | growth at 10 µM [18] [%] | growth at 10 µM [19] [%] | growth at 10 µM [20] [%] | also measured
1 | Cc1ccc2nc(Nc3c(C)cccc3C)sc2c1 | 105 | 83 | 51 | 77 | 49 | 102 | 66 | 76 | 83 | 82 | 37 | 49 | 65 | 67 | 27 | 46 | 73 | 71 | 47.1 | 62.1 | growth at 10 µM [21]: 19.8%; growth at 10 µM [22]: 45.8%; LC50 [23]: > 100 µM; TGI [23]: > 100 µM; GI50 [24]: > 100 µM; TGI [24]: > 100 µM; CC50 [24]: > 100 µM; GI50 [25]: 1.2 µM; TGI [25]: > 100 µM; CC50 [25, 29]: > 100 µM
2 | Clc1cccc(Cl)c1Nc1nc2cccc(Cl)c2s1 | 98 | 73 | -39 | -87 | -100 | 102 | 51 | 77 | 55 | 59 | 17 | -91 | -93 | -71 | -73 | -86 | -13 | 9.8 | 6.87 | -7.04 | growth at 0.1 µM [26]: 45%; growth at 10 µM [27]: -83%; growth at 10 µM [21]: -14.7%; growth at 10 µM [22]: -4.9%; GI50 [28]: 0.0718 µM; TGI [28]: 0.69 µM; CC50 [28, 29]: 3.61 µM; GI50 [23]: 1.46 µM; LC50 [23]: 7.44 µM; TGI [23]: 3.29 µM; GI50 [24]: 0.983 µM; TGI [24]: 2.2 µM; CC50 [24]: 4.86 µM; GI50 [25]: 0.676 µM; TGI [25]: 2.41 µM
